These results are taken from ChEMBL document CHEMBL4373718, “Germacrane Sesquiterpenoids as a New Type of Anticardiac Fibrosis Agent Targeting Transforming Growth Factor β Type I Receptor” (J Med Chem, 2019).

The target in data set [1] is T1, TGF-beta receptor type-1 (Rattus norvegicus) (UniProt P80204).
T1 sequence (whole entry): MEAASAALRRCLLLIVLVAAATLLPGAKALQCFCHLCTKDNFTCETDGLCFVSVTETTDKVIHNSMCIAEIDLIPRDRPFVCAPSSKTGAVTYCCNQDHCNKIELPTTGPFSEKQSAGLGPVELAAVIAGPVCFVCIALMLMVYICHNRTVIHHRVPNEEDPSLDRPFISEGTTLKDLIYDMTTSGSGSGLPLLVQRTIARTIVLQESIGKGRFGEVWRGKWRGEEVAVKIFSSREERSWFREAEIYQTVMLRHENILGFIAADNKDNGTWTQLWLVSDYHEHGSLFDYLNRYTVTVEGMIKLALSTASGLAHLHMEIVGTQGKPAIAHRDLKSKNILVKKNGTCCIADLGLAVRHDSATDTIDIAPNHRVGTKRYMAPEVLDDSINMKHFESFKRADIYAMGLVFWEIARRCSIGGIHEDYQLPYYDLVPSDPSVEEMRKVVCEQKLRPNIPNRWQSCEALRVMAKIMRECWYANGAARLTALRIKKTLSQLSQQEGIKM
The data set can be described thus: Inhibition of TGFbeta1 receptor in TGFbeta1-stimulated Sprague-Dawley rat cardiac fibroblasts assessed as reduction in fibronectin expression measured after 12 hrs by Western blot analysis. The gist of the method:
(§1)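 Primary rat cardiac fibroblasts (passages 2–4, 3×10^5 per well) treated with compound plus 10 ng/mL TGFβ1 for 12 h; tested at 2.5, 5 and 10 µM. Lysates run on 10% SDS-PAGE (30 µg protein), probed for FN, α-SMA and collagen I/III, and quantified by densitometry against GAPDH. N=3 independent experiments.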
On the technique in general: In western blotting, separated proteins are transferred to a membrane and probed.

The target in data set [2] is T1, TGF-beta receptor type-1 (Rattus norvegicus). The data set can be described thus: Inhibition of TGFbeta1 receptor in TGFbeta1-stimulated Sprague-Dawley rat cardiac fibroblasts assessed as reduction in collagen 1 expression measured after 12 hrs by Western blot analysis. The gist of the method: as §1
For data set [3] the target is unchanged. The data set can be described thus: Inhibition of TGFbeta1 receptor in TGFbeta1-stimulated Sprague-Dawley rat cardiac fibroblasts assessed as reduction in fibronectin mRNA expression at 2.5 to 10 uM measured after 12 hrs by qRT-PCR analysis. The gist of the method: (§2)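 Primary rat cardiac fibroblasts (3×10^5 per well) treated with compound plus 10 ng/mL TGFβ1 for 12 h. Total RNA extracted and target transcripts measured by SYBR Green qRT-PCR, normalized to GAPDH.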
On the technique in general: Quantitative PCR measures a nucleic acid by following its amplification.

For data set [4] the target is unchanged. The data set can be described thus: Inhibition of TGFbeta1 receptor in TGFbeta1-stimulated Sprague-Dawley rat cardiac fibroblasts assessed as reduction in collagen 1 mRNA expression at 2.5 to 10 uM measured after 12 hrs by qRT-PCR analysis. The gist of the method:
as §2

Data set [5] is described as follows: Effect on total Smad3 expression in TGFbeta1-stimulated Sprague-Dawley rat cardiac fibroblasts at 10 uM measured after 5 to 30 mins by Western blot analysis. In kind it is ADME.
The target of data set [6] is T1, TGF-beta receptor type-1 (Rattus norvegicus). The experiment in a line: Inhibition of TGFbeta1 receptor in TGFbeta1-stimulated Sprague-Dawley rat cardiac fibroblasts assessed as reduction in Smad3 phosphorylation at 10 uM measured after 5 to 30 mins by Western blot analysis.
For data set [7] the target is unchanged. The experiment in a line: Inhibition of TGFbeta1 receptor in TGFbeta1-stimulated Sprague-Dawley rat cardiac fibroblasts assessed as reduction in Smad2 phosphorylation at 10 uM measured after 5 to 30 mins by Western blot analysis.
Data set [8] has the same target. The experiment in a line: Inhibition of TGFbeta1 receptor in TGFbeta1-stimulated Sprague-Dawley rat cardiac fibroblasts assessed as reduction in Smad3 nuclear translocation at 10 uM measured after 5 mins by DAPI staining-based laser confocal microscopic analysis. The gist of the method: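 Primary rat cardiac fibroblasts treated with 10 µM compound plus 10 ng/mL TGFβ1 for 5 min. Fixed in 4% PFA, permeabilized with 0.1% Triton X-100, blocked with goat serum. Stained with anti-Smad2 or anti-Smad3 overnight at 4 °C, then Alexa 594 secondary and DAPI nuclear stain. Imaged by confocal microscopy.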

Data set [9] has as its system Rattus norvegicus. The data set can be described thus: Antifibrotic activity in abdominal aortic constriction Sprague-Dawley rat model of cardiac fibrosis assessed as decrease in heart collagen level at 5 mg/kg, ip administered once daily for 4 weeks measured post-last dose by Masson's trichrome staining-based histological analysis relative to control. In kind it is functional. Also noted: scale not given: the % may be the effect or the level left. The gist of the method:
(§3)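 Male SD rats (200–250 g) with abdominal aortic constriction (suture tied over a 21-G probe above the renal arteries), under pentobarbital 30 mg/kg ip. Dosed ip daily for 4 weeks. Vehicle was saline with 0.5% DMSO and 5% Kolliphor HS 15. Groups: sham, AAC, AAC+nifedipine 10 mg/kg, n=8 each. Formalin-fixed paraffin sections 4 µm thick; FN and α-SMA by immunohistochemistry, collagen by Masson's trichrome; stained area measured.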

Data set [10] concerns Rattus norvegicus. The data set can be described thus: Antifibrotic activity in abdominal aortic constriction Sprague-Dawley rat model of cardiac fibrosis assessed as decrease in heart alpha-SMA level at 5 mg/kg, ip administered once daily for 4 weeks measured post-last dose by immunohistochemical analysis relative to control. In kind it is functional. Also on record: scale not given: the % may be the effect or the level left. The gist of the method: as §3

Data set [11] deals with Rattus norvegicus. The experiment in a line: Antifibrotic activity in abdominal aortic constriction Sprague-Dawley rat model of cardiac fibrosis assessed as down regulation of fibronectin expression in heart at 5 mg/kg, ip administered once daily for 4 weeks measured post-last dose by Western blot analysis. In kind it is functional, organism-based. The gist of the method:
(§4)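 AAC rats dosed ip daily for 4 weeks, n=8 per group. Hearts homogenized in lysis buffer with protease and phosphatase inhibitors and spun at 12,000 rpm for 30 min at 4 °C. Nuclear and cytoplasmic fractions prepared with a kit. Protein measured by BCA; 30 µg run on 10% SDS-PAGE, transferred to PVDF and immunoblotted; bands quantified by densitometry.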

Data set [12] has as its system Rattus norvegicus. The data set can be described thus: Antifibrotic activity in abdominal aortic constriction Sprague-Dawley rat model of cardiac fibrosis assessed as reduction in Smad3 phosphorylation in heart at 5 mg/kg, ip administered once daily for 4 weeks measured post-last dose by Western blot analysis. In kind it is functional, organism-based. The gist of the method:
as §4

The test system of data set [13] is Rattus norvegicus. The data set can be described thus: Antifibrotic activity in abdominal aortic constriction Sprague-Dawley rat model of cardiac fibrosis assessed as reduction in Smad2 phosphorylation in heart at 5 mg/kg, ip administered once daily for 4 weeks measured post-last dose by immunohistochemical analysis. In kind it is functional, organism-based. The gist of the method:
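AAC rats dosed ip daily for 4 weeks, n=8 per group. Phospho-Smad2/3 stained by immunohistochemistry on 4 µm paraffin heart sections. Stained area summed over 6 fields per rat for statistics.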

Data set [14] concerns Rattus norvegicus. The experiment in a line: Antifibrotic activity in abdominal aortic constriction Sprague-Dawley rat model of cardiac fibrosis assessed as reduction in Smad2 nuclear translocation in heart at 5 mg/kg, ip administered once daily for 4 weeks measured post-last dose by Western blot analysis. In kind it is functional, organism-based. The gist of the method: as §4

Data set [15] has as its system Rattus norvegicus. The data set can be described thus: Antifibrotic activity in abdominal aortic constriction Sprague-Dawley rat model of cardiac fibrosis assessed as diastolic left ventricular anterior wall thickness at 5 mg/kg, ip administered once daily for 4 weeks measured post-last dose by echocardiography (reference value: 2.48 +/- 0.42 mm). In kind it is functional.

Data set [16] has as its system Rattus norvegicus. The experiment in a line: Antifibrotic activity in abdominal aortic constriction Sprague-Dawley rat model of cardiac fibrosis assessed as systolic left ventricular anterior wall thickness at 5 mg/kg, ip administered once daily for 4 weeks measured post-last dose by echocardiography (reference value: 3.92 +/- 0.42 mm). In kind it is functional.
For data set [17], the system named is Rattus norvegicus. The experiment in a line: Antifibrotic activity in abdominal aortic constriction Sprague-Dawley rat model of cardiac fibrosis assessed as diastolic left ventricular internal diameter at 5 mg/kg, ip administered once daily for 4 weeks measured post-last dose by echocardiography (reference value: 7.60 +/- 0.63 mm). In kind it is functional.

Data set [18] relates to Rattus norvegicus. The data set can be described thus: Antifibrotic activity in abdominal aortic constriction Sprague-Dawley rat model of cardiac fibrosis assessed as fractional shortening at 5 mg/kg, ip administered once daily for 4 weeks measured post-last dose by echocardiography (reference value: 48.17 +/- 4.69%). In kind it is functional.

Molecules are shown by their SMILES. Active and inactive are the calls of the source. No cut-off for these calls is given here.

Regarding `C=C(C)[C@@H]1C/C=C(\C)C(=O)CCC2=C[C@@H]1OC2=O`, the inhibition entry in data set [1] and in data set [2] was “Dose-dependent effect” each time. The inhibition entry in [3], in data set [4], in [6], in data set [7] and in data set [8] was “Active” in each case. For the same molecule, the Activity result in data set [5] is “Non-Toxic”; in the data set with Rattus norvegicus [9], 65.6%; with Rattus norvegicus [10], 88.8%; with Rattus norvegicus [15] it was 2.11 mm; in the data set on Rattus norvegicus [16], 3.46 mm; with Rattus norvegicus [17] it was 8.3 mm. Also, the Activity with Rattus norvegicus [18] came to 42.54%. Besides, the outcome in the data set on Rattus norvegicus [11], in the data set on Rattus norvegicus [12], in the data set with Rattus norvegicus [13] and with Rattus norvegicus [14] was Active.
